Test results taken from ChEMBL document CHEMBL4732238, “Synthesis, biological evaluation, and structure-activity relationships of new tubulin polymerization inhibitors based on 5-amino-1,2,4-triazole scaffold” (Bioorg Med Chem Lett, 2021).

Key:
PANC-1 [1] = assay: Antiproliferative activity against human PANC-1 cells assessed as cell growth inhibition at 100 uM by MTT assay relative to control; assay type: functional; details: read-out: GI
In short: (§1)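 Five human lines (MCF-7, HeLa, A549, PC-3, Panc-1) exposed to a single 100 μM concentration. Viability read by MTT. Results expressed as […] versus untreated control cells.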

MCF7 [2] = assay: Antiproliferative activity against human MCF7 cells assessed as cell growth inhibition at 100 uM by MTT assay relative to control; assay type: functional; details: read-out: GI; in short: as §1
Tubulin (Homo sapiens) = Tubulin (Homo sapiens) (UniProt P68371+Q9H4B7+P0DPH7+P68366+Q13509+Q71U36+P04350+Q3ZCM7+P07437+P68363+Q9BQE3+Q6PEY2+Q13885+Q9BVA1+Q9BUF5); assay: Inhibition of tubulin (unknown origin) polymerization at 10 uM measured every 1 min over 20 mins by fluorescence assay relative to control; assay type: protein-complex assay
In short: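 Tubulin in reaction buffer incubated at 37 °C with test agent at final 10 μM; control 1% DMSO. Polymerization followed at 340 nm, read every minute over 20 min. Run three times.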

HeLa [3] = assay: Antiproliferative activity against human HeLa cells assessed as cell growth inhibition by MTT assay; assay type: functional, cell-based
In short: (§2)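 MTT antiproliferation readout. […] Mean ± SD from three independent experiments.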

PANC-1 [4] = assay: Antiproliferative activity against human PANC-1 cells assessed as cell growth inhibition by MTT assay; assay type: functional, cell-based; in short: as §2
MCF7 [5] = assay: Antiproliferative activity against human MCF7 cells assessed as cell growth inhibition by MTT assay; assay type: functional, cell-based; in short: as §2
PC-3 = assay: Antiproliferative activity against human PC-3 cells assessed as cell growth inhibition at 100 uM by MTT assay relative to control; assay type: functional; details: read-out: GI; in short: as §1
HeLa [6] = assay: Antiproliferative activity against human HeLa cells assessed as cell growth inhibition at 100 uM by MTT assay relative to control; assay type: functional; details: read-out: GI; in short: as §1
K562 = assay: Antiproliferative activity against human K562 cells assessed as cell growth inhibition by MTT assay; assay type: functional, cell-based
A549 = assay: Antiproliferative activity against human A549 cells assessed as cell growth inhibition at 100 uM by MTT assay relative to control; assay type: functional; details: read-out: GI; in short: as §1
HeLa [7] = assay: Cell cycle arrest in human HeLa cells assessed as accumulation at G2/M phase at 40 uM measured after 48 hrs by propidium iodide staining based flow cytometry (reference value: 14.45 %); assay type: functional
HeLa [8] = assay: Cell cycle arrest in human HeLa cells assessed as accumulation at G2/M phase at 20 uM measured after 48 hrs by propidium iodide staining based flow cytometry (reference value: 14.45 %); assay type: functional
HeLa [9] = assay: Cell cycle arrest in human HeLa cells assessed as accumulation at G1/G0 phase at 20 uM measured after 48 hrs by propidium iodide staining based flow cytometry (reference value: 54.82 %); assay type: functional
HeLa [10] = assay: Cell cycle arrest in human HeLa cells assessed as accumulation at G1/G0 phase at 40 uM measured after 48 hrs by propidium iodide staining based flow cytometry (reference value: 54.82 %); assay type: functional
HeLa [11] = assay: Cell cycle arrest in human HeLa cells assessed as accumulation at S phase at 20 uM measured after 48 hrs by propidium iodide staining based flow cytometry (reference value: 30.73 %); assay type: functional
HeLa [12] = assay: Cell cycle arrest in human HeLa cells assessed as accumulation at S phase at 10 uM measured after 48 hrs by propidium iodide staining based flow cytometry (reference value: 30.73 %); assay type: functional
HeLa [13] = assay: Cell cycle arrest in human HeLa cells assessed as accumulation at G2/M phase at 10 uM measured after 48 hrs by propidium iodide staining based flow cytometry (reference value: 14.45 %); assay type: functional
HeLa [14] = assay: Cell cycle arrest in human HeLa cells assessed as accumulation at S phase at 40 uM measured after 48 hrs by propidium iodide staining based flow cytometry (reference value: 30.73 %); assay type: functional
HeLa [15] = assay: Cell cycle arrest in human HeLa cells assessed as accumulation at G1/G0 phase at 10 uM measured after 48 hrs by propidium iodide staining based flow cytometry (reference value: 54.82 %); assay type: functional

SMILES | inhibition of growth at 100 µM (PANC-1 [1]) [%] | inhibition of growth at 100 µM (MCF7 [2]) [%] | inhibition of growth at 100 µM (PC-3) [%] | inhibition of growth at 100 µM (HeLa [6]) [%] | inhibition of growth at 100 µM (A549) [%] | also measured
COc1cc(-c2nc(N)n(CC(=O)c3ccc(C)cc3)n2)cc(OC)c1OC | 17 | 53 | 35 | 70 |  | inhibition (Tubulin (Homo sapiens)): 42%; IC50 (HeLa [3]): 54 µM; IC50 (PANC-1 [4]): > 100 µM; IC50 (MCF7 [5]): 53 µM; IC50 (K562): 33 µM
COc1cc(-c2nc(N)n(CC(=O)Nc3c(C)cc(C)cc3C)n2)cc(OC)c1OC | 32 | 34 | 50 | 49 | 16 | 
COc1cc(-c2nc(N)n(Cc3ccc(C)cc3)n2)cc(OC)c1OC | 53 | 55 | 39 | 76 | 34 | inhibition (Tubulin (Homo sapiens)): 25%; IC50 (HeLa [3]): 46.9 µM; IC50 (PANC-1 [4]): 61.5 µM; IC50 (MCF7 [5]): 73.8 µM; IC50 (K562): 17.1 µM
CCc1ccc(NC(=O)Cn2nc(-c3cc(OC)c(OC)c(OC)c3)nc2N)cc1 |  | 31 | 40 | 12 | 27 | 
COc1cc(-c2nc(N)n(CC(=O)Nc3ccc(C(C)C)cc3)n2)cc(OC)c1OC | 22 | 8 | 37 | 45 |  | 
COc1cc(-c2nc(N)n(Cc3cc(OC(F)(F)F)cc(OC(F)(F)F)c3)n2)cc(OC)c1OC | 71 | 55 | 36 | 73 | 6 | IC50 (HeLa [3]): 53.1 µM; IC50 (PANC-1 [4]): 73 µM; IC50 (MCF7 [5]): > 100 µM; IC50 (K562): 31.5 µM
COc1cc(-c2nc(N)n(Cc3cccc(C#N)c3)n2)cc(OC)c1OC | 6 | 43 |  | 28 | 30 | 
COc1cc(-c2nc(N)n(Cc3ccc(F)cc3)n2)cc(OC)c1OC | 7 | 34 | 41 | 28 | 42 | 
COc1cc(-c2nc(N)n(CC(=O)Nc3ccc(Cl)cc3)n2)cc(OC)c1OC | 12 | 37 | 14 | 30 | 22 | 
COc1cc(-c2nc(N)n(CC(=O)c3ccc(Cl)cc3)n2)cc(OC)c1OC | 6 |  | 26 | 38 | 26 | 
COc1cc(-c2nc(N)n(CC(=O)Nc3cccc(C)c3)n2)cc(OC)c1OC | 10 | 23 | 50 | 18 | 34 | 
COc1cc(-c2nc(N)n(Cc3ccccc3F)n2)cc(OC)c1OC | 5 | 33 | 35 | 33 | 24 | 
COc1cc(-c2nc(N)n(CC(=O)Nc3ccc(C(C)(C)C)cc3)n2)cc(OC)c1OC | 93 | 93 | 70 | 95 | 93 | Activity (HeLa [7]): 28.74%; Activity (HeLa [8]): 15.59%; inhibition (Tubulin (Homo sapiens)): 48%; Activity (HeLa [9]): 56.06%; Activity (HeLa [10]): 52.66%; IC50 (HeLa [3]): 18.9 µM; Activity (HeLa [11]): 28.35%; Activity (HeLa [12]): 30.96%; Activity (HeLa [13]): 14.7%; IC50 (PANC-1 [4]): 35.1 µM; IC50 (MCF7 [5]): 35.6 µM; Activity (HeLa [14]): 18.6%; Activity (HeLa [15]): 54.33%; IC50 (K562): 9.23 µM
COc1cc(-c2nc(N)n(CC(=O)Nc3ccc(C)c(C)c3)n2)cc(OC)c1OC | 32 | 32 |  | 20 | 29 | 
COc1cccc(C(=O)Cn2nc(-c3cc(OC)c(OC)c(OC)c3)nc2N)c1 |  | 30 | 37 | 27 | 20 | 
COc1cc(-c2nc(N)n(CC(=O)c3ccc(Br)cc3)n2)cc(OC)c1OC | 6 | 27 | 38 | 41 | 12 | 
CCCc1ccc(NC(=O)Cn2nc(-c3cc(OC)c(OC)c(OC)c3)nc2N)cc1 | 91 | 70 | 61 | 75 | 37 | inhibition (Tubulin (Homo sapiens)): 14%; IC50 (HeLa [3]): 56.1 µM; IC50 (PANC-1 [4]): 20 µM; IC50 (MCF7 [5]): 44.7 µM; IC50 (K562): 41.1 µM
COc1ccc(NC(=O)Cn2nc(-c3cc(OC)c(OC)c(OC)c3)nc2N)cc1OC | 14 | 12 | 42 | 41 | 22 | 
COc1ccc(NC(=O)Cn2nc(-c3cc(OC)c(OC)c(OC)c3)nc2N)cc1 |  | 50 | 33 | 30 | 9 | 
COc1cc(-c2nc(N)n(Cc3ccc([N+](=O)[O-])cc3)n2)cc(OC)c1OC | 53 | 52 | 21 | 58 | 13 | IC50 (HeLa [3]): 57.2 µM; IC50 (PANC-1 [4]): > 100 µM; IC50 (MCF7 [5]): 82.1 µM; IC50 (K562): > 100 µM
COc1cc(-c2nc(N)n(CC(=O)c3ccccc3)n2)cc(OC)c1OC | 4 | 30 |  | 42 | 15 | 
COc1cc(-c2nc(N)n(CC(=O)c3ccc(F)cc3)n2)cc(OC)c1OC |  | 27 | 18 | 9 | 13 | 
COc1cc(-c2nc(N)n(CC(=O)c3ccc(F)c(F)c3)n2)cc(OC)c1OC | 52 | 48 | 28 | 31 | 14 | 
COc1cc(-c2nc(N)n(Cc3ccc(Cl)cc3)n2)cc(OC)c1OC | 39 | 49 | 48 | 55 | 38 | 
COc1cccc(NC(=O)Cn2nc(-c3cc(OC)c(OC)c(OC)c3)nc2N)c1 |  |  | 6 | 39 |  | 
COc1ccc(/C=C\c2cc(OC)c(OC)c(OC)c2)cc1O [COMBRETASTATIN A4] |  |  |  |  |  | IC50 (HeLa [3]): 0.0047 µM; IC50 (MCF7 [5]): 0.17 µM; IC50 (K562): 0.61 µM
COc1cc(-c2nc(N)n(CC(=O)Nc3ccc(N(C)C)cc3)n2)cc(OC)c1OC |  | 14 |  | 29 | 7 | 
COc1cc(-c2nc(N)n(CC(=O)Nc3ccc(C)cc3)n2)cc(OC)c1OC | 5 |  | 31 | 35 |  | 
COc1cc(-c2nc(N)n(CC(=O)Nc3ccc(C)cc3F)n2)cc(OC)c1OC | 22 | 21 | 25 | 32 | 12 | 
COc1cc(-c2nc(N)n(CC(=O)c3cccc(Br)c3)n2)cc(OC)c1OC | 51 | 59 |  | 66 | 35 | IC50 (HeLa [3]): 58.2 µM; IC50 (PANC-1 [4]): 79.6 µM; IC50 (MCF7 [5]): 68.4 µM; IC50 (K562): > 100 µM
